Data reported in article PMC11582619 (Communications Biology, 2024).
Entries after “also recorded” stand apart in the source; their conditions may differ. Each block holds one compound with its values, some of them ahead of it.

Assays:
[1] = test system: chronic-plus-binge ethanol-fed mice; test: Chronic-plus-binge ethanol-fed; format: in vivo, C57BL/6J mice
[2] = test system: SIRT1, SREBP-1C, PPAR-α and their target genes (liver mRNA); test: qRT-PCR of lipid metabolism genes and SIRT1 in liver of ALD mice; format: in vivo, C57BL/6J mice; settings: ethanol-fed mice, oral SSa
In short: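 NIAAA chronic-plus-binge model in C57BL/6J mice: 14-day 5% ethanol Lieber–DeCarli diet, oral SSa (5–15 mg/kg) daily for 7 days, ethanol binge on day 15, liver harvested 9 h later. Liver mRNA measured by SYBR Green qRT-PCR (25 nmol/L primers), β-actin reference, delta-delta Ct method. Protein by western blot: 20 µg per lane, 10% SDS-PAGE, ECL detection.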

SIRT1 [3] = test: Immunostaining targeting SIRT1 in mouse liver; format: in vivo, C57BL/6J mice; settings: ethanol-fed mice, oral SSa
In short: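 Male C57BL/6J mice (8 weeks) on the NIAAA chronic-plus-binge model: 5 days of Lieber–DeCarli control liquid diet, then 5% (v/v) ethanol liquid diet for 14 days. Oral SSa 5, 10 or 15 mg/kg once daily for 7 days. Day-15 oral ethanol binge; harvest under isoflurane 9 h later. Livers fixed in 4% paraformaldehyde, 5 µm sections, SIRT1 immunofluorescence imaged confocally; n = 3.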

[4] = test system: liver, kidney, spleen, lung and heart; test: Short-term toxicity of SSa, 14 days by gavage, HE staining of organs; format: in vivo; settings: male C57BL/6J mice, SSa 15 mg/kg/daily
[5] = Plasma concentration of SSa, SSB1 and SGA after oral SSa; format: in vivo, mice; settings: for course of plasma level after administration (in words): after oral SSa 50 mg/kg
In short: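 Mice fasted 24 h, then given SSa 50 mg/kg by oral gavage. About 100 µL retro-orbital blood taken at 0, 0.5, 1, 2, 4, 6, 8, 10, 12 and 24 h; 9 mice per time point, three mice pooled per sample, n = 3. Plasma SSa, SSB1 and SGA measured by UHPLC-MS/MS against plasma-matrix calibration and QC standards. AUC by moment analysis with log-trapezoidal method.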

SIRT1 [6] = test: Hepatic SIRT1 protein over time after gavage with SSa solution; format: in vivo, mice; settings: 0-12 h after gavage with SSa solution
HepG2 cells [7] = test: Oil Red O staining of ethanol-induced lipid storage in HepG2 cells; format: cell-based, human; settings: compound 7.5 μmol/L
HepG2 cells [8] = test: ROS levels by flow cytometry in ethanol-treated HepG2 cells; format: cell-based, human; settings: ethanol + compound
[9] = target: T1, Recombinant human SIRT1 protein (Homo sapiens, UniProt Q96EB6); test: Microscale thermophoresis; format: binding; settings: Kd between SIRT1 and compound (MST), recombinant human SIRT1, RED-NHS labelled
T1 sequence (Q96EB6 1-747): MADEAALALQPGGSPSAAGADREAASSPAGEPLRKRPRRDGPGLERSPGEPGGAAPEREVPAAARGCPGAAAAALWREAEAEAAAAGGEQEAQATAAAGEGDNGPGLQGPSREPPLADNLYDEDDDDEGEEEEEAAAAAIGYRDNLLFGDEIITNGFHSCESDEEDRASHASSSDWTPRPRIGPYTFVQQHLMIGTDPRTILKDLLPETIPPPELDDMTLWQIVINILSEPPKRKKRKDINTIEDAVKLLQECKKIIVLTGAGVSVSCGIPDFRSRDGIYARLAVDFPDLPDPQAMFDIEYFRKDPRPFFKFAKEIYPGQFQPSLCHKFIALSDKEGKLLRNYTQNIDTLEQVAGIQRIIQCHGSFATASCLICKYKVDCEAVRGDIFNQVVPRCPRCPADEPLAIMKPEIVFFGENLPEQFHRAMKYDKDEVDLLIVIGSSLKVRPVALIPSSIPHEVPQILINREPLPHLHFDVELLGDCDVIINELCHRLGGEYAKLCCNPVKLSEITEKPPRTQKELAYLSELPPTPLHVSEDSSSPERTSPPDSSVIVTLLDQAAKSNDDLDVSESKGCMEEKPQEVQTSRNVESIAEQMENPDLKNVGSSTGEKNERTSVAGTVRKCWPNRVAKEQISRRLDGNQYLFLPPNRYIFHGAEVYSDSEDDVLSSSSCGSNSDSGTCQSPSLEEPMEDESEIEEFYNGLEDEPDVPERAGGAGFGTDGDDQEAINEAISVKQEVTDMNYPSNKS
In short: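 Recombinant human SIRT1 labelled with RED-NHS dye (30 min, room temperature, dark) and gel-filtered; pre-test checked labelling, adsorption and aggregation. Incubated 5 min at 24 °C before MST.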

[10] = test system: chronic-plus-binge ethanol-fed mice with hepatic SIRT1 knockdown; test: NIAAA model in mice with hepatic SIRT1 knockdown; format: in vivo, C57BL/6J mice
In short: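 Hepatic SIRT1 knockdown in C57BL/6J mice by tail-vein AAV8-TBG-miR30 shRNA against mouse SIRT1, with ZsGreen tag (1 × 10^12 vg/mouse); AAV8-TBG-ZsGreen as control. Four weeks later: NIAAA chronic-plus-binge ethanol model with oral test compound once daily for 7 days. Knockdown checked by liver ZsGreen fluorescence and SIRT1 western blot. Body weight tracked, n = 6.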

[11] = test system: PGC-1α, PPAR-α, CPT-1α, ACC-1, SREBP-1C, FAS, SCD-1 (liver mRNA); format: in vivo, C57BL/6J mice; settings: ethanol-fed mice, oral SSa
[12] = test system: SIRT1, PGC-1α, PPAR-α, Deptor, mTOR, p-mTOR (liver); test: Western blot of liver proteins, with or without hepatic SIRT1 knockdown; format: in vivo, C57BL/6J mice; settings: ethanol-fed mice, oral SSa
[13] = cited from earlier work
[14] = mice, after intragastric SSa 50 mg/kg

Compound: C[C@H]1O[C@@H](O[C@H]2CC[C@@]3(C)[C@@H](CC[C@]4(C)[C@@H]3C=C[C@]35OC[C@@]6(CCC(C)(C)C[C@H]63)[C@@H](O)C[C@]54C)[C@]2(C)CO)[C@H](O)[C@@H](O[C@@H]2O[C@H](CO)[C@@H](O)[C@H](O)[C@H]2O)[C@H]1O [SSa, Saikosaponin A]
body weight and liver index ([1]; SSa 5, 10, 15 mg/kg oral): improved body weight and liver index in a dose-dependent manner
NAD+/NADH ratio in liver homogenate ([1]; oral SSa): increased the NAD^+/NADH ratio
TC and TG in liver homogenate ([1]; oral SSa): significantly reduced alcohol-induced TC and TG accumulation in the liver
liver function and plasma TC, TG, γ-GT, De Ritis ratio ([1]; oral SSa): significantly ameliorated liver function and reduced the plasma TC, TG, γ-GT content and De Ritis ratio
liver lipid deposition (Oil red O staining) ([1]; oral SSa): reduced alcohol-induced liver lipid deposition in a dose-dependent manner
liver pathology (HE staining) ([1]; oral SSa): improves liver pathological injury
liver mRNA of SREBP-1C and its target genes [2]: decreased the elevation of SREBP-1C, ACC-1, FAS and SCD-1 induced by alcohol
alcohol-induced decrease of SIRT1 expression in the liver ([2]; mRNA and protein (Fig. 2I, J)): can reverse this phenomenon
SIRT1 entry into the nucleus (liver immunofluorescence) (SIRT1 [3]): promoted SIRT1 entry into the nucleus
short-term toxicity: pathological changes of liver, kidney, spleen, lung and heart (HE) [4]: no significant pathological changes
maximal (peak) plasma concentration [5, 14]: 63.31 ng/mL
course of plasma level after administration (in words) ([5]; mice): almost completely metabolized after 2 h of administration
course of plasma level after administration (in words) ([5]; mice, listed as SSA): quickly metabolized after administration
Tmax ([5]; mouse, plasma, po, 50 mg/kg): 30 min
hepatic SIRT1 protein abundance over time (SIRT1 [6]): enhanced hepatic SIRT1 protein abundance at 4–12 h
ethanol-induced lipid droplet accumulation (Oil red O) (HepG2 cells [7]): significantly reduced the lipid droplet accumulation induced by ethanol
ethanol-induced ROS production (HepG2 cells [8]): significantly limited ethanol-induced ROS production
Kd [9]: ~25.2 µM
body weight with hepatic SIRT1 knockdown ([10]; SSa administration for 7 days): had no effect on body weight
NAD+/NADH with hepatic SIRT1 deficiency ([10]; ethanol-fed mice, oral SSa): the increase of NAD^+/NADH induced by SSa was also inhibited
hepatic pathology and lipid deposition with hepatic SIRT1 deficiency ([10]; ethanol-fed mice, oral SSa): prevents the SSa’s improvement in alcohol-induced hepatic pathology and lipid deposition
liver function recovery with hepatic SIRT1 knockdown ([10]; ethanol-fed mice, oral SSa): mitigated SSa’s improvement in alcohol-induced liver function recovery
liver PGC-1α, PPAR-α, CPT-1α mRNA with SIRT1 knockdown [11]: inhibits the upregulation of PGC-1α, PPAR-α, CPT-1α induced by SSa
liver mRNA of SREBP-1C, ACC1, FAS and SCD-1 ([11]; reversed by SIRT1 knockdown): decreased the mRNA expression of SREBP-1C, ACC1, FAS and SCD-1
liver PGC-1α, PPAR-α and Deptor protein with SIRT1 deficiency [12]: decreases the expression of PGC-1α, PPAR-α and Deptor induced by SSa treatment
intestinal absorption after oral administration [13]: poor absorbance in the intestine when administered orally
toxicity under intravenous injection [13]: marked hemolysis under intravenous injection

maximal (peak) plasma concentration [5, 14]: 105.12 ng/mL
time of first detection in plasma [5, 14]: 0.5 h
time of peak plasma concentration [5, 14]: 1 h
Compound: C[C@H]1O[C@@H](O[C@H]2CC[C@@]3(C)[C@@H](CC[C@]4(C)[C@@H]3C=CC3=C5CC(C)(C)CC[C@]5(CO)[C@@H](O)C[C@]34C)[C@]2(C)CO)[C@H](O)[C@@H](O[C@@H]2O[C@H](CO)[C@@H](O)[C@H](O)[C@H]2O)[C@H]1O [SSB1, Saikosaponin B1]
course of plasma level after administration (in words) ([5]; mice): undetectable after 6 h of administration; also recorded: quickly metabolized after administration
ethanol-induced lipid droplet accumulation (Oil red O) (HepG2 cells [7]): had no significant effect
ethanol-induced ROS production (HepG2 cells [8]): had no effect on ROS
